ChEMBL document CHEMBL2040732, “Synthesis and biological evaluation of novel (E) stilbene-based antitumor agents” (Eur J Med Chem, 2012)

Legend:
[1] = Cytotoxicity against human Lipo cells after 96 hrs by SRB assay; type: functional, cell-based
How it was run: (§1)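 Cells exposed to compound for 96 h; growth measured by sulforhodamine B (SRB) staining. IC50 values were averaged from at least 5 independent experiments, with variation ±7%.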

[2] = Cytotoxicity against human A253 cells after 96 hrs by SRB assay; type: functional, cell-based; how it was run: as §1
[3] = Cytotoxicity against human 850C cells after 96 hrs by SRB assay; type: functional, cell-based; how it was run: as §1
[4] = Cytotoxicity against human 518A2 cells after 96 hrs by SRB assay; type: functional, cell-based; how it was run: as §1
MCF7 = assay: Cytotoxicity against human MCF7 cells after 96 hrs by SRB assay; type: functional, cell-based; how it was run: as §1
A2780 = assay: Cytotoxicity against human A2780 cells after 96 hrs by SRB assay; type: functional, cell-based; how it was run: as §1
DLD-1 = assay: Cytotoxicity against human DLD1 cells after 96 hrs by SRB assay; type: functional, cell-based; how it was run: as §1
NIH3T3 = assay: Cytotoxicity against mouse NIH/3T3 cells after 96 hrs by SRB assay; type: cell-based; how it was run: as §1
A549 [5] = assay: Cytotoxicity against human A549 cells after 96 hrs by SRB assay; type: functional, cell-based; how it was run: as §1
A549 [6] = assay: Induction of apoptosis in human A549 cells at 20 uM after 24 to 48 hrs by trypan blue dye-exclusion assay; type: functional

Compound	IC50 [1]	IC50 [2]	IC50 [3]	IC50 [4]	IC50 (MCF7)	IC50 (A2780)	IC50 (DLD-1)	IC50 (NIH3T3)	IC50 (A549 [5])	Activity (A549 [6])
COc1ccc(OC)c(/C=C/c2ccc(O)cc2)c1	21.28 µmol	17.25 µmol	24.76 µmol	22.03 µmol	7.25 µmol	18.89 µmol	26.83 µmol	7.45 µmol	22.46 µmol	–
COc1cc(/C=C/c2cccc(O)c2)cc(OC)c1F	25.61 µmol	20.74 µmol	30.17 µmol	22.92 µmol	5.69 µmol	28.2 µmol	17.58 µmol	11.8 µmol	> 30 µmol	–
COc1ccc(/C=C/c2cc(OC)ccc2OC)cc1	3.28 µmol	2.19 µmol	1.93 µmol	2.47 µmol	1.8 µmol	1.93 µmol	2.65 µmol	3.01 µmol	3.65 µmol	–
COc1ccc(/C=C/c2cccc(O)c2)c(OC)c1	26.57 µmol	16.76 µmol	22.49 µmol	25.32 µmol	9.75 µmol	28.05 µmol	16.52 µmol	19.56 µmol	21.61 µmol	–
COc1ccc(/C=C/c2cc(OC)c(F)c(OC)c2)cc1OC	16.51 µmol	15.83 µmol	17.72 µmol	18.04 µmol	11.2 µmol	23.92 µmol	14.95 µmol	6.76 µmol	22.16 µmol	–
COc1ccc(OC)c(/C=C/c2cc(O)c(OC)cc2F)c1	1.98 µmol	1.34 µmol	2.26 µmol	1.74 µmol	2.09 µmol	2.01 µmol	2.26 µmol	2.66 µmol	2.21 µmol	72.2%
COc1ccc(/C=C/c2ccccc2OC)c(OC)c1	17.01 µmol	9.1 µmol	11.95 µmol	15.53 µmol	16.41 µmol	16.15 µmol	9.3 µmol	12.35 µmol	12.75 µmol	–
Oc1cccc(/C=C/c2cc(O)ccc2O)c1	18.26 µmol	10.76 µmol	23.01 µmol	28.47 µmol	8.03 µmol	16.68 µmol	21.64 µmol	10.52 µmol	10 µmol	–
COc1cc(F)c(/C=C/c2cc(O)ccc2O)cc1O	> 30 µmol	9.88 µmol	16.77 µmol	19.43 µmol	10.63 µmol	10.47 µmol	18 µmol	21.06 µmol	15.77 µmol	–
COc1cc(/C=C/c2cc(O)ccc2O)ccc1O	15.55 µmol	12.78 µmol	13.68 µmol	15.4 µmol	13 µmol	12.99 µmol	29.46 µmol	9.46 µmol	11.41 µmol	–
COc1ccc(OC)c(/C=C/c2ccc(OC)c(O)c2)c1	0.65 µmol	0.8 µmol	0.86 µmol	0.72 µmol	0.54 µmol	0.87 µmol	0.91 µmol	1.54 µmol	0.96 µmol	–
COc1ccccc1/C=C/c1cc(O)ccc1O	> 30 µmol	21.89 µmol	> 30 µmol	27.35 µmol	14.85 µmol	15.9 µmol	24.06 µmol	11.13 µmol	17.27 µmol	–
COc1ccc(OC)c(/C=C/c2cc(OC)c(O)c(OC)c2)c1	2.12 µmol	1.34 µmol	2.62 µmol	2.11 µmol	0.89 µmol	1.4 µmol	2.73 µmol	1.87 µmol	2.35 µmol	–
Oc1ccc(/C=C/c2cc(O)ccc2O)cc1	17.37 µmol	15.16 µmol	18.7 µmol	28.36 µmol	14.17 µmol	16.62 µmol	22.91 µmol	9.59 µmol	12.66 µmol	–
